Published values from different studies.
Each line is one published result; the experiments were not run side by side.
Observed: cell growth or viability

SMILES	cell line	test	setting	endpoint	value
C[C@@H]1CN(c2ccc(-c3cc(C(=O)NCCOCCOCCOCCOCCNC(=O)Cn4cc(-c5[nH]cc(C(=O)N[C@@H](CC(N)=O)c6ccc(F)c(Cl)c6)c5-c5ccc(Cl)cc5F)cn4)ccc3F)cc2NC(=O)c2c[nH]c(=O)cc2C(F)(F)F)C[C@H](C)N1C	MV4-11	–	4.64 µM, 5 days	viability	27%
Cc1c(C(=O)O)ccc2c3n(nc12)[C@@H]1[C@H](C3)N(CC2CC2)[C@@]2(C(=O)Nc3cc(Cl)ccc32)[C@H]1c1cccc(Cl)c1F	human Fibroblast	ATP luminescence	–	IC50	0.012 µM
Cc1nc(Nc2ccc3c(c2)/C(=C/c2ccccc2C)C(=O)N3)c2ccccc2n1	BEAS-2B	MTT	–	IC50	8.74 µM
CN1Cc2c(N)cccc2C(=O)N1C1CCC(=O)NC1=O (stereo not drawn)	MV4-11	CCK-8	96 h	IC50	< 0.33 µM
Cc1nc(Nc2ccc3c(c2)/C(=C/c2ccccc2)C(=O)N3C)c2ccccc2n1	BEAS-2B	MTT	–	IC50	20.1 µM
Cc1noc2c1-c1ccccc1C(c1ccc(Cl)cc1)=N[C@H]2CC(N)=O	MV4-11	ATP luminescence	72 h	IC50	0.412 µM
Cn1cc(-n2cnc3c(NCc4nc5cc(Cl)c(Cl)cc5[nH]4)nc(N4CCOCC4)nc32)cn1	MDA-MB-468	–	5 days	EC50	0.00921 µM
COc1cc2ncnc(Nc3ccc4c(c3)/C(=C/c3ccccc3)C(=O)N4)c2cc1OC	BEAS-2B	MTT	–	IC50	17.5 µM
C[C@@H]1CN(c2ccc(-c3cc(C(=O)NCCOCCOCCOCCOCCOCCOCCNC(=O)/C=C/c4[nH]cc(C(=O)N[C@@H](CC(N)=O)c5ccc(F)c(Cl)c5)c4-c4ccc(Cl)cc4F)ccc3F)cc2NC(=O)c2ccc(F)cc2C(F)(F)F)C[C@H](C)N1C	MV4-11	–	4.64 µM, 5 days	viability	43.9%
Cc1nc(Nc2ccc3c(c2)CC(=O)N3)c2ccccc2n1	BEAS-2B	MTT	–	IC50	8.76 µM
CC(C)c1ccccc1[C@@H]1CCCN1C1CC2(CCN(c3ccc(C(=O)NS(=O)(=O)c4ccc(NC[C@H]5CC[C@](C)(O)CC5)c([N+](=O)[O-])c4)c(Oc4cnc5[nH]ccc5c4)c3)CC2)C1	KMS-12-PE	ATP luminescence	48 h	IC50	0.00086 µM
C=CC(=O)N1C[C@@H](n2nc(C#Cc3c(F)cc4c(ncn4C4CC4)c3F)c(C(N)=O)c2NC)C[C@@H]1COC	RBE	MTT	72 h	IC50	> 1 µM
Cc1nc(Nc2ccc3c(c2)C(C)(C)C(=O)N3)c2ccccc2n1	BEAS-2B	MTT	–	IC50	38.4 µM
CC1(C)CCC(CN2CCN(c3ccc(C(=O)NS(=O)(=O)c4ccc(NCC5CCOCC5)c([N+](=O)[O-])c4)c(Oc4cnc5[nH]ccc5c4)c3)CC2)=C(c2ccc(Cl)cc2)C1	MV4-11	ATP luminescence	48 h	IC50	0.012 µM
C=CC(=O)NC1CCN(c2ncc3ncnc(Nc4ccc(Oc5ccc6c(c5)ncn6C)c(C)c4)c3n2)CC1	647-V	–	–	EC50	2.32 µM
